Each structure is given as a SMILES string. “And” between values parts separate entries of the source, which are not always exact repeats. Equal values may be shown once. The source made the active and inactive calls.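 The calls were made as follows: active = falling-signal curve whose AC50 is no more than twice the top valid dose; inconclusive = flat fit with moderate inhibition, or poor fit; inactive = the rest.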 A value given as a limit tells only on which side of the number the result lay.

The term AC50 denotes the midpoint of the concentration-response curve, whichever way the signal moves.

Test [1] relates to SK-MEL-5 TRPM1-promoter luciferase, luminescence, 24 h. Description: MITF transcriptional reporter suppression – cell-based, SK-MEL-5, luciferase, dry powder, set 10, dose response (AID 651753). An outline of the steps:
(§1)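 Times: 24 h compound exposure at 37 °C, added day after seeding / System: SK-MEL-5 melanoma cells, stable TRPM1 promoter-driven luciferase reporter / Medium: DMEM lacking phenol red, plus 10% heat-inactivated FBS / Detection: Steady-Glo luciferase luminescence after 5 min room-temperature incubation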

Assay in test [2]: as above
As to conditions: SK-MEL-5 TRPM1-promoter luciferase, luminescence, 24 h; at 35 µM (top of the series). In a few lines: as §1

Consider `O=C1C(Nc2ccc(F)cc2)=C(N2CCCCC2)C(=O)c2ccccc21`, for which, in test [1], the AC50 is 18.5 µM.

As to `CCN1CCN(C2=C(Nc3ccc(F)cc3F)C(=O)c3ccccc3C2=O)CC1`, the AC50 in test [1] is 11.4 µM.

On to `CN1CCN(C2=C(Nc3ccc(F)cc3F)C(=O)c3ccccc3C2=O)CC1`, for which, in test [1], the AC50 is 13.1 µM.

As for `Cc1ccc(NC2=CC(=O)c3ccccc3C2=O)cc1`, in test [2], the activity change, negative = inhibition is 76.9% (inactive). The AC50 in test [1] is 3.13 µM.

`O=C1C=C(Nc2ccccc2)C(=O)c2ccccc21`: in test [1], the AC50 was 3.89 µM.

`COc1ccc(NC2=C(N3CCCCC3)C(=O)c3ccccc3C2=O)cc1`: the AC50 in test [1] is 17.2 µM.

In the case of `O=C1C(Nc2cccc(Cl)c2)=C(N2CCCC2)C(=O)c2ccccc21`, in test [1], the AC50 is > 70 µM (inactive).

Take `O=C1C=C(Nc2ccc([N+](=O)[O-])c(C(F)(F)F)c2)C(=O)c2ccccc21`: the AC50 in test [1] was 0.718 µM.

Consider `O=C1C(Nc2ccc(Br)cc2)=C(N2CCCCC2)C(=O)c2ccccc21`, for which the AC50 in test [1] was 19.2 µM.

As to `CC(C)N1CCN(C2=C(Nc3ccc(F)cc3F)C(=O)c3ccccc3C2=O)CC1`, in test [1], the AC50 was 12.6 µM.

`CC(C)N1CCN(C2=C(Nc3ccc(F)cc3)C(=O)c3ccccc3C2=O)CC1`: the AC50 in test [1] is 29.2 µM.

Regarding `O=C(NC1=C(N2CCN(c3ccccc3)CC2)C(=O)c2ccccc2C1=O)c1ccccc1`, the AC50 in test [1] is > 70 µM (inactive).

For the compound `COC1=C(NS(=O)(=O)c2ccccc2)C(=O)c2ccccc2C1=O`, the concentration at half-maximal activity (AC50) in test [1] is 8.13 µM.

Take `O=C1C(Nc2ccc(Cl)cc2)=C(N2CCCC2)C(=O)c2ccccc21`: the AC50 in test [1] was > 70 µM (inactive).

For the compound `NC1=CC(=O)c2ccccc2C1=O`, the concentration at half-maximal activity (AC50) in test [1] is 1.39 µM.

Take `NS(=O)(=O)c1ccc(NC2=CC(=O)c3ccccc3C2=O)cc1`: in test [1], the half-maximal activity concentration (AC50) was 0.651 µM and 0.229 µM.
